Assay results: ChEMBL document CHEMBL3627693, “Novel aminotetrazole derivatives as selective STAT3 non-peptide inhibitors” (Eur J Med Chem, 2015)
Activity calls are given as the source filed them. The rule behind the calls is not given here.

Legend:
[1] = target: T1, Signal transducer and activator of transcription 3 (Homo sapiens, UniProt P40763); test: Inhibition of STAT3 (unknown origin) expressed in Oncostatin M induced human HeLa cells at 50 uM incubated for 1 hr by luciferase reporter gene assay; type: cell-based
[2] = tested on: HeLa; test: Cytotoxicity against human HeLa cells at 50 uM; type: cell-based
[3] = target: T2, Signal transducer and activator of transcription 1-alpha/beta (Homo sapiens) (UniProt P42224); test: Inhibition of STAT1 (unknown origin) expressed in IFN-gamma induced human HeLa cells at 50 uM incubated for 1 hr by luciferase reporter gene assay; type: cell-based
T2 sequence (whole entry): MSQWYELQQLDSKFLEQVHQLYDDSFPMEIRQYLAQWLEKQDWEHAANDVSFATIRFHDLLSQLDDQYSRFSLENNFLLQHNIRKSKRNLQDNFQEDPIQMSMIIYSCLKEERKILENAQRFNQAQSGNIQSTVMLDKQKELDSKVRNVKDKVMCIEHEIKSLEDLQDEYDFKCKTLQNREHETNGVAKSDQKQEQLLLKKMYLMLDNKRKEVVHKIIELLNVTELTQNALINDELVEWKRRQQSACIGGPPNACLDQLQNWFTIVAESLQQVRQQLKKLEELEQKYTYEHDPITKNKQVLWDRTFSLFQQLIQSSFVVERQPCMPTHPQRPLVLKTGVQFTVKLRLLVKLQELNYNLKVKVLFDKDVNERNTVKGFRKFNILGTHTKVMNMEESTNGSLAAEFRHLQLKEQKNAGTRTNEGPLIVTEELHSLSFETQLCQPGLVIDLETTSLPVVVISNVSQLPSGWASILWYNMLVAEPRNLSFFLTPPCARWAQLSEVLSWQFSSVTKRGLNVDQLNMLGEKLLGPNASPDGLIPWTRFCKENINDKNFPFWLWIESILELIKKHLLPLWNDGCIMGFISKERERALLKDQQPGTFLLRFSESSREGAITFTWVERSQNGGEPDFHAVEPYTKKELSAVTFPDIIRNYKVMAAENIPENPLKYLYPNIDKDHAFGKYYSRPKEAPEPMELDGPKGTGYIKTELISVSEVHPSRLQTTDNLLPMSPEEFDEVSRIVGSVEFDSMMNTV

[4] = target: T1, Signal transducer and activator of transcription 3; test: Displacement of fluorescent peptide 5-FAM-G(pTyr)LPQTV-CONH2 from GST-tagged full-length human STAT3 preincubated for 60 mins followed by fluorescent peptide addition measured after 30 mins by fluorescence polarization assay
In short: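 Full-length GST-STAT3 (100 nM) preincubated 60 min at room temperature with compound at various concentrations or vehicle, in 50 mM NaCl, 10 mM Hepes pH 7.5, 1 mM EDTA, 0.01% Triton X-100, 2 mM DTT. Labelled peptide then added to 10 nM final, 30 min room temperature. FP read with excitation 480, emission 535 (P and S pol).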

[5] = target: T2, Signal transducer and activator of transcription 1-alpha/beta (Homo sapiens); test: Displacement of fluorescent peptide 5-FAM-G(pTyr)YIKTE- CONH2 from GST-tagged human STAT1b preincubated for 60 mins followed by fluorescent peptide addition measured after 30 mins by fluorescence polarization assay
In short: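 GST-tagged human STAT1b preincubated 60 min at room temperature with compound at various concentrations or vehicle in 50 mM NaCl, 10 mM Hepes pH 7.5, 1 mM EDTA, 0.01% Triton X-100, 2 mM DTT. Labelled peptide added to 10 nM final, 30 min room temperature. Fluorescence polarization read with excitation 480, emission 535.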

[6] = tested on: CD4-positive T cell; test: Induction of polarization of C57BL/6 mouse spleen naive CD4+ lymphocytes into Th1 lymphocytes assessed as decrease in Tbet transcription; type: functional, tissue-based
[7] = tested on: MDA-MB-231; test: Cytotoxicity against human MDA-MB-231 cells assessed as decrease in cell proliferation after 72 hrs by MTT assay; type: functional, cell-based
[8] = target: T1, Signal transducer and activator of transcription 3; details: HeLa, 100 uM
[9] = tested on: PBL; test: Induction IFN-gamma production in human PBL cells co-cultured with HT29 cells at 50 uM after 24 hrs by ELISA; type: functional, cell-based
[10] = tested on: MDA-MB-231; test: Cytotoxicity against human MDA-MB-231 cells transfected with STAT3C assessed as decrease in cell proliferation after 72 hrs by MTT assay; type: functional, cell-based
[11] = target: T1, Signal transducer and activator of transcription 3; details: HeLa, 100 uM; remark: listed apart in the source
[12] = tested on: CD4-positive T cell; test: Induction of polarization of C57BL/6 mouse spleen naive CD4+ lymphocytes into Th17 lymphocytes assessed as decrease in ROR-gamma-t transcription at 50 uM; type: functional, tissue-based
[13] = tested on: CD4-positive T cell; test: Induction of polarization of C57BL/6 mouse spleen naive CD4+ lymphocytes into Treg lymphocytes assessed as decrease in ROR-gamma-t transcription at 50 uM; type: functional, tissue-based
[14] = tested on: B9; test: Cytotoxicity against mouse B9 cells assessed as decrease in cell proliferation at 50 uM after 72 hrs by MTT assay; type: functional, cell-based
[15] = target: T1, Signal transducer and activator of transcription 3; test: Inhibition of STAT3 (unknown origin) expressed in Oncostatin M induced human HeLa cells incubated for 1 hr by luciferase reporter gene assay
[16] = tested on: CD4-positive T cell; test: Induction of polarization of C57BL/6 mouse spleen naive CD4+ lymphocytes into Treg lymphocytes assessed as decrease in FoxP3 transcription at 50 uM; type: functional, tissue-based
[17] = tested on: CD4-positive T cell; test: Induction of polarization of C57BL/6 mouse spleen naive CD4+ lymphocytes into Th17 lymphocytes assessed as decrease in FoxP3 transcription at 50 uM; type: functional, tissue-based

T1 sequence (P40763 whole entry): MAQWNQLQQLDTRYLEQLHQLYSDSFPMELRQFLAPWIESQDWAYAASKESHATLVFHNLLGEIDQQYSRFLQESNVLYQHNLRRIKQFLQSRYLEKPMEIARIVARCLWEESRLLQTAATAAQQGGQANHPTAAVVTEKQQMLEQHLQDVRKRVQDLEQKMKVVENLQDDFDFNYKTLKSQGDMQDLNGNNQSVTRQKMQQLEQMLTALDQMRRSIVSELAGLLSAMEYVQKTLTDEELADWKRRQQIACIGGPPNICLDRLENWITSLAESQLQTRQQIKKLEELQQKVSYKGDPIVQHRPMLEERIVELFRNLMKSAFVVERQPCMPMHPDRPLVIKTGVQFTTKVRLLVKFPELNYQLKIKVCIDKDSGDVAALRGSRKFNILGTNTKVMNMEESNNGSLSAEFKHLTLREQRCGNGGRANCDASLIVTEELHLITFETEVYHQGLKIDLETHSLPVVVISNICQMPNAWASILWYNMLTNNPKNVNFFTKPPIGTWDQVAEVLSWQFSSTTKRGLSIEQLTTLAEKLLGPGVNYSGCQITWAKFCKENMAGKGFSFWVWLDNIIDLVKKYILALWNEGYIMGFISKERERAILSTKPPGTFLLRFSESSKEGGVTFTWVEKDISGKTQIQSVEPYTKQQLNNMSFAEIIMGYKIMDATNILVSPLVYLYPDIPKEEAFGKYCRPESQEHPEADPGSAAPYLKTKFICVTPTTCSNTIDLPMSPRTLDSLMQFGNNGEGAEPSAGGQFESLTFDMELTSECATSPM

inhibition [1]	inhibition [3]	SMILES	other results
53.9%	11.1%	COc1cc(CNc2nn[nH]n2)cc(Cl)c1OCc1ccc(C)cc1	Activity [4]: Active; Activity [5]: inactive
70.2%	15.7%	COc1cc(CNc2nn[nH]n2)cc(Cl)c1OCc1ccc([N+](=O)[O-])cc1	Activity [6]: inactive; Activity [7]: Dose-dependent effect; inhibition [8]: Active; Activity [9]: Active; Activity [10]: inactive; inhibition [11]: Active; Activity [12]: Active; Activity [4]: Active; Activity [13]: Active; Activity [14]: Dose-dependent effect; IC50 [15]: 25.7 µM; Activity [16]: Active; Activity [17]: Active; Activity [5]: inactive
58.8%	11.8%	COc1cc(CNc2nn[nH]n2)cc(Br)c1OCc1ccc(C)cc1	–
50.7%	1.2%	COc1cc(CNc2nn[nH]n2)cc(Cl)c1OCc1ccc(F)cc1	–
0%	9.7%	COc1cc(CNc2nn[nH]n2)cc(Cl)c1OCc1ccc(SC)cc1	–
0%	0%	COc1cc(CNc2nn[nH]n2)cc(Cl)c1OCc1ccc(-c2nccs2)cc1	–
43%	0%	COc1cc(CNc2nn[nH]n2)ccc1OCc1ccc(C)cc1	–
36%	6.4%	COc1cc(CNc2nn[nH]n2)cc([N+](=O)[O-])c1OCc1ccc([N+](=O)[O-])cc1	–
51.1%	11.7%	COc1cc(CNc2nn[nH]n2)cc(Cl)c1OCc1ccc(OC(F)(F)F)cc1	–
37.4%	13.2%	COc1cc(CNc2nn[nH]n2)cc(Cl)c1OCc1ccc(C#N)cc1	–
0%	0%	COc1cc(CNc2nn[nH]n2)cc(Cl)c1OCc1ccc(-c2csc(C)n2)cc1	–
11.9%	0%	COc1cc(CNc2nn[nH]n2)cc(Cl)c1OCc1ccc(C(C)(C)C)cc1	–

Further lines, the compound ahead of its results:

SMILES	inhibition [1]	inhibition [3]	other results
CCOc1cc(/C=C(\C#N)C(=O)NC2CCCCC2C)ccc1OCC(=O)O (stereo not drawn)	Active	–	Activity [2]: Toxic
COc1cc(NC#N)cc(Cl)c1OCc1ccc(C)cc1	50.2%	10.8%	Activity [4]: inactive; Activity [5]: Active
Brc1cc2c(cc1COc1ccc(-c3nn[nH]n3)cc1)OCO2	Active	–	Activity [2]: Toxic
COc1cc(CNCC(=O)O)cc(Cl)c1OCc1ccc([N+](=O)[O-])cc1	15.3%	13.1%	Activity [5]: Active
COc1cc(CNC#N)cc(Cl)c1OCc1ccc([N+](=O)[O-])cc1	91.8%	48.8%	Activity [4]: Active; Activity [5]: Active
COc1cc(C=O)cc(Cl)c1OCc1ccc([N+](=O)[O-])cc1	66.4%	62.3%	Activity [4]: Active; Activity [5]: Active
COc1cc(CNc2nn[nH]n2)cc(Cl)c1OCc1cccc([N+](=O)[O-])c1	40.1%	9.2%	Activity [4]: Active
COc1cc(CNc2nn[nH]n2)cc(Cl)c1OC(C)c1ccccc1 (stereo not drawn)	0%	0%	–
CCc1cc2c(cc1COc1c(Cl)cc(CNc3nn[nH]n3)cc1OC)C(C)(C)CCC2(C)C	77%	72.7%	–
COc1cc(CNc2nn[nH]n2)cc(Cl)c1OCc1cccc(COc2ccccc2)c1	0.7%	0%	–
COc1cc(CC(C(=O)O)c2nn[nH]n2)cc(Cl)c1OCc1ccc(C)cc1 (stereo not drawn)	40.2%	12.9%	–
COc1cc(C=O)cc(Cl)c1OCc1ccc(C)cc1	52.4%	31.4%	Activity [4]: Active; Activity [5]: Active
CCOc1cc(CNc2nn[nH]n2)cc(Cl)c1OCc1ccc([N+](=O)[O-])cc1	20.4%	34.8%	–
COc1cc(CNc2nn[nH]n2)cc(Cl)c1OCc1ccc(OC2CCOCC2)cc1	4.1%	0%	–
COc1cc(CN(CC(=O)O)Cc2cc(Cl)c(OCc3ccc(C)cc3)c(OC)c2)cc(Cl)c1OCc1ccc(C)cc1	54.7%	46%	–
COc1ccc([N+](=O)[O-])cc1COc1c(Cl)cc(CNc2nn[nH]n2)cc1OC	20.4%	0%	–
CCOc1cc(CNc2nn[nH]n2)cc(I)c1OCc1ccc([N+](=O)[O-])cc1	32.4%	15.1%	–
COc1cc(CC(C(=O)O)C(=O)O)cc(Cl)c1OCc1ccc(C)cc1	14.8%	24.5%	–
COC(=O)c1cccc(COc2c(Cl)cc(CNc3nn[nH]n3)cc2OC)c1	49.2%	0%	–
